From ChEMBL document CHEMBL1240420, “Synthesis and biological evaluation of cinnamido linked pyrrolo[2,1-c][1,4]benzodiazepines as antimitotic agents” (Eur J Med Chem, 2010)

How the values were obtained:
Type in all cases: functional
CCRF-CEM = assay: Cytotoxicity against human CCRF-CEM cells after 48 hrs by SRB assay
HL-60(TB) = assay: Cytotoxicity against human HL-60(TB) cells after 48 hrs by SRB assay; details: HL-60, 48 h
K562 = assay: Cytotoxicity against human K562 cells after 48 hrs by SRB assay; details: K562, 48 h
MOLT-4 = assay: Cytotoxicity against human MOLT4 cells after 48 hrs by SRB assay; details: MOLT-4, 48 h
SR = assay: Cytotoxicity against human SR cells after 48 hrs by SRB assay
A549 = assay: Cytotoxicity against human A549 cells after 48 hrs by SRB assay; details: A549, 48 h
Method in brief: (§1)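 Cells were grown in RPMI 1640 with 10% FBS and 2 mM L-glutamine, plated 24 h before dosing, then given continuous 48 h exposure at 0.1, 1, 10 and 100 µM in triplicate wells. Cells were fixed with cold TCA (10% final, 60 min, 4 °C), stained with 0.4% SRB in 1% acetic acid for 20 min, eluted with 10 mM Tris base, and read at 540/690 nm. GI50 was taken from [(Ti−Tz)/(C−Tz)]×100 = 50; three determinations were averaged.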

EKVX = assay: Cytotoxicity against human EKVX cells after 48 hrs by SRB assay
HOP-62 = assay: Cytotoxicity against human HOP62 cells after 48 hrs by SRB assay; details: HOP-62, 48 h; method in brief: as §1
HOP-92 = assay: Cytotoxicity against human HOP92 cells after 48 hrs by SRB assay; details: HOP-92, 48 h
NCI-H226 = assay: Cytotoxicity against human NCI-H226 cells after 48 hrs by SRB assay; details: NCI-H226, 48 h
LOX IMVI = assay: Cytotoxicity against human LOXIMVI cells after 48 hrs by SRB assay
Malme-3M = assay: Cytotoxicity against human MALME-3M cells after 48 hrs by SRB assay
M14 = assay: Cytotoxicity against human M14 cells after 48 hrs by SRB assay; details: M14, 48 h
SK-MEL-2 = assay: Cytotoxicity against human SK-MEL-2 cells after 48 hrs by SRB assay; details: SK-MEL-2, 48 h
SK-MEL-28 = assay: Cytotoxicity against human SK-MEL-28 cells after 48 hrs by SRB assay; details: SK-MEL-28, 48 h
SK-MEL-5 = assay: Cytotoxicity against human SK-MEL-5 cells after 48 hrs by SRB assay; details: SK-MEL-5, 48 h
UACC-257 = assay: Cytotoxicity against human UACC257 cells after 48 hrs by SRB assay; details: UACC-257, 48 h
UACC-62 = assay: Cytotoxicity against human UACC62 cells after 48 hrs by SRB assay; details: UACC-62, 48 h
NCI-H23 = assay: Cytotoxicity against human NCI-H23 cells after 48 hrs by SRB assay; details: NCI-H23, 48 h
NCI-H322M = assay: Cytotoxicity against human NCI-H322M cells after 48 hrs by SRB assay
NCI-H460 = assay: Cytotoxicity against human NCI-H460 cells after 48 hrs by SRB assay; details: NCI-H460, 48 h
NCI-H522 = assay: Cytotoxicity against human NCI-H522 cells after 48 hrs by SRB assay; details: NCI-H522, 48 h
COLO 205 = assay: Cytotoxicity against human COLO205 cells after 48 hrs by SRB assay; details: COLO 205, 48 h; method in brief: as §1
HCC 2998 = assay: Cytotoxicity against human HCC2998 cells after 48 hrs by SRB assay; details: HCC 2998, 48 h
HCT-116 = assay: Cytotoxicity against human HCT116 cells after 48 hrs by SRB assay; details: HCT-116, 48 h
HCT-15 = assay: Cytotoxicity against human HCT15 cells after 48 hrs by SRB assay; details: HCT-15, 48 h
HT-29 = assay: Cytotoxicity against human HT-29 cells after 48 hrs by SRB assay; details: HT-29, 48 h
KM12 = assay: Cytotoxicity against human KM12 cells after 48 hrs by SRB assay; details: KM12, 48 h
SW-620 = assay: Cytotoxicity against human SW620 cells after 48 hrs by SRB assay; details: SW-620, 48 h
SF-268 = assay: Cytotoxicity against human SF268 cells after 48 hrs by SRB assay; details: SF-268, 48 h
SF-295 = assay: Cytotoxicity against human SF295 cells after 48 hrs by SRB assay; details: SF-295, 48 h
SF-539 = assay: Cytotoxicity against human SF539 cells after 48 hrs by SRB assay; details: SF-539, 48 h
SNB-19 = assay: Cytotoxicity against human SNB19 cells after 48 hrs by SRB assay; details: SNB-19, 48 h
SNB-75 = assay: Cytotoxicity against human SNB75 cells after 48 hrs by SRB assay; details: SNB-75, 48 h
U-251 = assay: Cytotoxicity against human U251 cells after 48 hrs by SRB assay; details: U-251, 48 h
786-0 = assay: Cytotoxicity against human 786-0 cells after 48 hrs by SRB assay; details: 786-0, 48 h
A498 = assay: Cytotoxicity against human A498 cells after 48 hrs by SRB assay; details: A498, 48 h
ACHN = assay: Cytotoxicity against human ACHN cells after 48 hrs by SRB assay
CAKI-1 = assay: Cytotoxicity against human Caki1 cells after 48 hrs by SRB assay; details: CAKI-1, 48 h
RXF 393 = assay: Cytotoxicity against human […] cells after 48 hrs by SRB assay; details: RXF 393, 48 h
SN12C = assay: Cytotoxicity against human SN12C cells after 48 hrs by SRB assay
TK-10 = assay: Cytotoxicity against human TK10 cells after 48 hrs by SRB assay; details: TK-10, 48 h
UO-31 = assay: Cytotoxicity against human UO31 cells after 48 hrs by SRB assay; details: UO-31, 48 h
PC-3 = assay: Cytotoxicity against human PC3 cells after 48 hrs by SRB assay; details: PC-3, 48 h; method in brief: as §1
DU-145 = assay: Cytotoxicity against human DU145 cells after 48 hrs by SRB assay; details: DU-145, 48 h
IGROV-1 = assay: Cytotoxicity against human IGROV1 cells after 48 hrs by SRB assay; details: IGROV-1, 48 h
OVCAR-3 = assay: Cytotoxicity against human OVCAR-3 cells after 48 hrs by SRB assay; details: OVCAR-3, 48 h
OVCAR-4 = assay: Cytotoxicity against human OVCAR4 cells after 48 hrs by SRB assay; details: OVCAR-4, 48 h
OVCAR-5 = assay: Cytotoxicity against human OVCAR5 cells after 48 hrs by SRB assay; details: OVCAR-5, 48 h
OVCAR-8 = assay: Cytotoxicity against human OVCAR8 cells after 48 hrs by SRB assay; details: OVCAR-8, 48 h
SK-OV-3 = assay: Cytotoxicity against human SKOV3 cells after 48 hrs by SRB assay; details: SK-OV-3, 48 h
MCF7 = assay: Cytotoxicity against human MCF7 cells after 48 hrs by SRB assay; details: MCF7, 48 h; method in brief: as §1
NCI/ADR-RES = assay: Cytotoxicity against human NCI/ADR-RES cells after 48 hrs by SRB assay
MDA-MB-231 = assay: Cytotoxicity against human MDA-MB-231 cells after 48 hrs by SRB assay; details: MDA-MB-231, 48 h
[1] = Cytotoxicity against human Hs 578T cells after 48 hrs by SRB assay
MDA-MB-435 = assay: Cytotoxicity against human MDA-MB-435 cells after 48 hrs by SRB assay; details: MDA-MB-435, 48 h
BT-549 = assay: Cytotoxicity against human BT549 cells after 48 hrs by SRB assay; details: BT-549, 48 h
T47D = assay: Cytotoxicity against human T47D cells after 48 hrs by SRB assay
MDA-MB-468 = assay: Cytotoxicity against human MDA-MB-468 cells after 48 hrs by SRB assay; details: MDA-MB-468, 48 h

COc1cc(/C=C/C(=O)N2CCN(C(=O)c3cc(OC)c(OC)c(OC)c3)CC2)ccc1OCCCOc1cc2c(cc1OC)C(=O)N1CCC[C@H]1C=N2
GI50 (CCRF-CEM): 80 nM
GI50 (HL-60(TB)): 180 nM
GI50 (K562): 690 nM
GI50 (MOLT-4): 230 nM
GI50 (SR): 280 nM
GI50 (A549): 1890 nM
GI50 (EKVX): 720 nM
GI50 (HOP-62): 230 nM
GI50 (HOP-92): 490 nM
GI50 (NCI-H226): 310 nM
GI50 (LOX IMVI): 240 nM
GI50 (Malme-3M): 170 nM
GI50 (M14): 320 nM
GI50 (SK-MEL-2): 260 nM
GI50 (SK-MEL-28): 200 nM
GI50 (SK-MEL-5): 190 nM
GI50 (UACC-257): 350 nM
GI50 (UACC-62): 160 nM
GI50 (NCI-H23): 260 nM
GI50 (NCI-H322M): 340 nM
GI50 (NCI-H460): 240 nM
GI50 (NCI-H522): 60 nM
GI50 (COLO 205): 190 nM
GI50 (HCC 2998): 240 nM
GI50 (HCT-116): 170 nM
GI50 (HCT-15): 2980 nM
GI50 (HT-29): 260 nM
GI50 (KM12): 210 nM
GI50 (SW-620): 170 nM
GI50 (SF-268): 240 nM
GI50 (SF-295): 310 nM
GI50 (SF-539): 240 nM
GI50 (SNB-19): 380 nM
GI50 (SNB-75): 210 nM
GI50 (U-251): 180 nM
GI50 (786-0): 270 nM
GI50 (A498): 190 nM
GI50 (ACHN): 2540 nM
GI50 (CAKI-1): 2110 nM
GI50 (RXF 393): 540 nM
GI50 (SN12C): 270 nM
GI50 (TK-10): 290 nM
GI50 (UO-31): 2590 nM
GI50 (PC-3): 730 nM
GI50 (DU-145): 330 nM
GI50 (IGROV-1): 240 nM
GI50 (OVCAR-3): 210 nM
GI50 (OVCAR-4): 1070 nM
GI50 (OVCAR-5): 290 nM
GI50 (OVCAR-8): 450 nM
GI50 (SK-OV-3): 610 nM
GI50 (MCF7): 80 nM
GI50 (NCI/ADR-RES): 8910 nM
GI50 (MDA-MB-231): 230 nM
GI50 [1]: 230 nM
GI50 (MDA-MB-435): 180 nM
GI50 (BT-549): 150 nM
GI50 (T47D): 230 nM
GI50 (MDA-MB-468): 70 nM
